Laboratory results reported in ChEMBL document CHEMBL4513216, “Probing the Open Global Health Chemical Diversity Library for Multistage-Active Starting Points for Next-Generation Antimalarials” (ACS Infect Dis, 2020).

Test: Toxicity liver stage against HepG2, at 10uM
Type: cell-based
Set-up: test concentration 10 uM, cell line HepG2-A16-CD81EGFP
Conditions: human, HepG2-A16-CD81EGFP cells; read-out: INHIBITION
Summary of the method: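 Uninfected HepG2-A16-CD81EGFP cells, 3 × 10^3 per well, 1536-well, plated on prespotted compound at 10 μM final, parasite-free screening media added to match infected plates; puromycin 10 μM positive, DMSO 0.5% negative; run in parallel with 48 h PbLuc assay at 37 °C, 5% CO2; viability by CellTiter-Glo luminescence, normalized to controls.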

| SMILES | cytotoxicity at 10 µM |
| --- | --- |
| CC(C)N[C@@H]1CO[C@H](CNC(=O)Nc2ccccc2)[C@H]1O | 1.53% |
| Cc1ccc2nc(CSCC(=O)Nc3nnc(C(C)C)s3)cc(=O)n2c1 | -4.44% |
| COc1cc(CN2CCCCCC2c2cccs2)cc(OC)c1O (stereo not given) | 8.6% |
| O=C(C1CC1)N1CCN2C[C@H](c3ccccc3)[C@@H](CO)[C@H]2C1 | 4.9% |
| Cc1nn2c(NC(=O)CSc3nccn3C)csc2nc1=O | 9.71% |
| O=c1c(NCc2ccccn2)c(NCC(O)CN2CCOCC2)c1=O (stereo not given) | -54.5% |
| N#Cc1cccnc1OC1CCN(S(=O)(=O)c2ccc(Br)cc2)CC1 | 3.61% |
| O=S(=O)(NCC(O)c1ccc2c(c1)CCO2)c1ccccc1F (stereo not given) | -8.25% |
| Cn1cc(C(=O)Nc2ccc(CC(=O)NCC(F)(F)F)cc2)nn1 | 10.8% |
| CCn1ncc2c1CN(C(=O)c1ccc3c(c1)OCO3)CC2COC (stereo not given) | 8.7% |
| Cc1noc(C2CN(S(C)(=O)=O)Cc3ccnn3C2)n1 (stereo not given) | 4.92% |
| COCC1CN(S(=O)(=O)C2CC2)Cc2ncn(CC3CC3)c21 (stereo not given) | 9.03% |
| COc1cccc(Cn2c(=O)n(C)c(=O)c3sccc32)c1 | 3.29% |
| Cc1cc(O)n(-c2ccccc2Cl)c(=O)c1C#N | 2.96% |
| COCCC(=O)Nc1cnn(COc2ccc(F)cc2Cl)c1 | -8.68% |
| O=C(c1ccnn1COc1ccc(Cl)cc1)N1CCOCC1 | -3.94% |
| CN(C)Cc1cccc(-c2cccnc2C(=O)NCc2cn(C)cn2)c1 | 4.09% |
| Cc1nc(Nc2ncc(C)s2)cc(C2CCCN2S(C)(=O)=O)n1 (stereo not given) | -37.6% |
| c1cc(-c2nc(C3CCN(Cc4ccsc4)CC3)no2)ccn1 | -26.5% |
| C[C@]1(O)CN(Cc2ncccc2F)CC[C@@H]1Oc1cccc(F)c1 | -2.11% |
| CC(=O)N1CCC(c2ccnc(Nc3cnccn3)n2)C1 (stereo not given) | -0.182% |
| CC(C)(C)c1n[nH]cc1CN1CCc2nc3ccsc3c(=O)n2CC1 | 6.12% |

| SMILES | cytotoxicity at 10 µM |
| --- | --- |
| Cc1ccc(OCCCNC(=O)C(C)Sc2nncn2C)cc1 (stereo not given) | -45% |
| Cc1ccc(C)c(CC(=O)NC2CCC(N3C(=O)CCC3=O)CC2)c1 (stereo not given) | -1.32% |
| CCN1CCN(c2ccccc2NC(=O)NCc2ccon2)CC1 | 10.4% |
| CN(Cc1ccco1)C(=O)C1CCCc2ccccc21 (stereo not given) | 3.68% |
| NC(=O)CSCC(=O)NCC1CCCC1 | 3.15% |
| COCCNC(=O)N1CCOCC1c1c(C)nn(C)c1C (stereo not given) | -8.18% |
| Cc1cc(C)n(CC(C)NC(=O)NCc2c(C)cc(C)[nH]c2=O)n1 (stereo not given) | -6.58% |
| N#Cc1cccc(CN2CCCC2c2ccc[nH]2)c1 (stereo not given) | -11.9% |
| CCN(CC)CC(=O)Nc1ccc(-n2ccc(C(N)=O)n2)cc1 | -6.9% |
| Cc1ccc(O)c(C(=O)N2CCCC2CC(=O)c2cnn(C)c2)c1 (stereo not given) | -3.81% |
| CCN(C1CCN(Cc2ncc(C(C)(C)C)o2)CC1)S(C)(=O)=O | -4.15% |
| CCC(CC)C(=O)Nc1ccc2oc(=O)n(CCN(C)C)c2c1 | -13.7% |
| Cc1cc2n(n1)CC(CNC1CCN(Cc3ccccn3)CC1)CN2 (stereo not given) | 3.67% |
| CC(C)c1noc(CCCC(=O)NC(C)c2nnc3n2CCC3)n1 (stereo not given) | 9.96% |
| O=C1NCC2CN(Cc3ccccc3OCc3ccccn3)CCN12 (stereo not given) | -1.36% |
| COc1ccc(N(C(=O)c2ccccn2)C(C)C)cc1F | -1.26% |
| CS(=O)(=O)CCSCc1ccc(Br)c(F)c1 | 0.49% |
| O=C(C[S+]([O-])Cc1c(Cl)cccc1Cl)N1CCc2sccc2C1 (stereo not given) | -7.23% |
| Cc1cccc(C(C)(C)NC(=O)CCS(C)(=O)=O)c1 | 2.41% |
| CCCc1nc(C)c(C(=O)NCCn2ccnc2)s1 | 8.14% |
| Cc1cccc2c(CCNC(=O)NCCC[S+](C)[O-])c[nH]c12 (stereo not given) | -25.4% |
| N#Cc1cccc(S(=O)(=O)Nc2c(F)cccc2N2CCCC2)c1 | 2.62% |

| SMILES | cytotoxicity at 10 µM |
| --- | --- |
| CCN(C(=O)NCc1ccccc1OC(F)F)C(C)c1cccnc1 (stereo not given) | -2.28% |
| Cc1n[nH]c(SCC(=O)NC(c2ccncc2)C(C)C)n1 (stereo not given) | 16.4% |
| O=C(NCc1ccccc1F)Nc1ccn(CCN2CCOCC2)n1 | -7.85% |
| CN(CCOc1ccc(Cl)cc1)Cc1ccc(S(=O)(=O)N(C)C)o1 | 33.6% |
| CC(C)Cc1noc(CN2CCOCC2C)n1 (stereo not given) | 2.8% |
| Cc1cccc(C(=O)N2CCN(CCC(C)C)CC2)n1 | -3.53% |
| O=C(Nc1ccncc1)NC1CCN(c2ccccc2Cl)C1=O (stereo not given) | -43.6% |
| CSCC(=O)Nc1nccn1Cc1ccc(Br)cc1 | -45.8% |
| Cc1ccc2oc(CNC(C)c3nnc4n3CCCC4)cc2c1 (stereo not given) | -17.9% |
| CCN(CC)C1CCN(C(=O)NCc2c(C)noc2C)CC1 | -3.71% |
| CC(C)CN1CCC(NC(=O)c2ccc(F)cc2I)CC1 | -33.9% |
| COc1cc(N2C[C@@H]3COC[C@@H](Cc4nnc(C)o4)[C@@H]3C2)ncn1 | -112% |
| CC(C)N1CCCC2(CCN(C(=O)COCC(F)(F)C(F)F)C2)C1=O (stereo not given) | 13.1% |
| C=Cc1ccc(C(=O)N2CCCC(Nc3ccccc3)C2)cc1 (stereo not given) | -9.01% |
| O=C(N[C@H]1CN(c2nc(CO)cs2)C[C@@H]1C1CC1)C1CCCCC1 | -0.464% |
| CCc1ncc(C(=O)N(CCOC)Cc2nccs2)cn1 | -1.47% |
| CCCS(=O)(=O)NCc1cccnc1Oc1ccc(C)c(F)c1F | -2.19% |
| CCC(=O)Nc1cccc(C(=O)NCCC2=CSC3=NCCCN23)c1 | 1.93% |
| Cc1cc(-c2nn(C)c(Cl)c2CN2CCC3(CC2)[C@H](O)C[C@@H]3O)no1 | -5.66% |
| Cc1ccc2nc(-c3cnc(N)nc3)c(C)c(C(=O)N(C)C)c2c1 | -13.8% |
| CCCC(C)NCc1cccnc1N1CCN(c2ccccn2)CC1 (stereo not given) | 6.99% |
| CN(Cc1cc2n(n1)CCNC2)Cc1noc(C2CCC2)n1 | 15.2% |

| SMILES | cytotoxicity at 10 µM |
| --- | --- |
| CSCCN1CCC(NC(=O)c2cccc(C3CCCNC3)c2)CC1 (stereo not given) | 0.49% |
| CCO[C@H]1C[C@@H](O)C12CCN(C1Cc3ccccc3C1)CC2 | 4.54% |
| COC(=O)c1ccc(-c2noc(CN(CCO)Cc3cccs3)n2)cc1 | 6.43% |
| Nc1nc(CCC(=O)N2C[C@H](c3ccccc3)[C@@H](N)C2)cs1 | 4.49% |
| CC(C)OC(=O)N1CCCC(c2nccn2Cc2ccncc2)C1 (stereo not given) | 4.56% |
| Cn1cnnc1CCC(=O)N1CCCC(OCc2cccnc2)C1 (stereo not given) | 2.66% |
| COCCN(C)C[C@@H]1CN(C(=O)NC2CCCCC2)C[C@@H]1CO | 3.41% |
| CSc1ncc(CNC(C)c2cnn(-c3ccc(F)cc3F)c2C)cn1 (stereo not given) | 2.77% |
| Cc1ccc(CN2CCN(Cc3ccncc3)CC2=O)cc1 | -5.64% |
| Cc1ncc(CC(=O)N2CCC3(CCC(=O)N(C4CC4)C3)CC2)c(=O)[nH]1 | -45.1% |
| CC1CCCN(Cc2ccc(C(N)=O)cc2)C1 (stereo not given) | -10.4% |
| CC(C1CCN(Cc2cnn(C)c2C2CC2)CC1)N(C)C (stereo not given) | 7.88% |
| CN(C)CCn1ccnc1C1CCN(c2cc(N)nc(N)n2)CC1 | 0.829% |
| Cc1nc[nH]c1-c1nccn1-c1ccc(C(N)=O)c(N2CCCC2)c1 | 6.23% |
| O=C(c1nc2sccn2c1-c1ncc[nH]1)N1CCCCC1 | 7.52% |
| CC(C)(C)n1cc(C2=CCN(CCc3ccccc3)CC2)cn1 | 14.3% |
| O=C(c1cccs1)N1CCC(n2nc(-c3ccco3)ccc2=O)CC1 | -6.62% |
| COCC(=O)N1CCC(c2nccnc2Oc2cccnc2C)CC1 | 6.79% |
| COCc1cccc(CNCc2c(C(C)C)nn(C)c2N(C)C)c1 | -7.16% |
| Cc1cc(C)c(CNC(=O)c2ccc3c(c2)CCC3)c(=O)[nH]1 | 0.983% |
| CNS(=O)(=O)c1ccc(CNC(=O)Nc2cn[nH]c2)cc1 | -8.75% |
| Cc1cnn(CCNCC(O)COc2cc(Cl)ccc2Cl)c1 (stereo not given) | 2.22% |

| SMILES | cytotoxicity at 10 µM |
| --- | --- |
| Cn1ncc2c1CCCC2NCc1cccc2c1OCCCO2 (stereo not given) | -9.86% |
| O=C(CCc1ccccc1F)NS(=O)(=O)c1ccc2c(c1)OCCO2 | -18.6% |
| Cc1ccn2ncc(C(=O)N3CCCC(n4cccn4)C3)c2n1 (stereo not given) | -24.3% |
| CCc1ncncc1C(=O)N1CCN(Cc2ccco2)CC1 | -4.91% |
| CN1CCN(C(=O)c2ccc(=O)n(C)c2)c2ccccc21 | -11.5% |
| CCC(=O)NC1CCN(c2cccc(CC)c2)CC1 | -4.16% |
| Cc1cccc(C)c1OCCNC(=O)NC(C)c1nncn1C (stereo not given) | 7.8% |
| CC1(C)CC(N(Cc2ccncc2)Cc2cccnc2)CC(C)(C)N1 | -14.6% |
| Cc1cc(C[C@@H]2COC[C@H]2NCc2ccc(Cl)c(Cl)c2)on1 | -5.44% |
| Cc1nnc(N2C[C@@H](OCCCn3cccn3)[C@H]3OCCC[C@H]32)s1 | -8.19% |
| Cc1noc([C@@H]2CC[C@@H]3[C@@H](CCN3c3nnc(C)s3)O2)n1 | 9.28% |
| Cc1cnc(N2CCC3(CC2)CC3CNC(=O)C2CCC2)nc1 (stereo not given) | 38% |
| CC(C)(C)C(=O)N1C[C@H](c2ccsc2)[C@H]2CN(C3CCCCC3)CC[C@H]21 | 5.9% |
| Cc1ccc(N2CCO[C@H]3CN(Cc4ccccn4)C[C@H]32)nn1 | -79.8% |
| O=C(CC1CC1)NCc1cn2c(n1)CN(Cc1cccc(F)c1)CC2 | -85.8% |
| Cc1ccc2c(CC(=O)N(C)CCN(C)C)c(C)[nH]c2c1C | 8.42% |
| CN1CCCCC12CCN(C(=O)c1cccn1C)CC2 | 8.22% |
| O=C(COc1ccccc1)N1C[C@@H]2COC[C@]2(COc2cccnc2)C1 | -100% |
| O=C(C1CCCCC1)N1CCC2(CCCN2CC2CC2)CC1 | 3.56% |
| CCS(=O)(=O)N1CCOC2(CCCN(c3ccccn3)C2)C1 (stereo not given) | 3.16% |
| CN1[C@@H]2CC[C@H]1CN(C(=O)CCc1csc(N)n1)CC2 | -0.0143% |
| O=C(NCC1CCC(c2nnc(-c3cccnc3)o2)CC1)C1CC1 (stereo not given) | 3.15% |
